6 molecules from ChEMBL document CHEMBL3046169, “Synthesis and bioactivity study of 2-acylamino-substituted N'-benzylbenzohydrazide derivatives” (2012) can be followed below.

Values after ≈ are worked out from the molar mass of the structure shown. Active and inactive are the calls of the source. The calls are words filed in the database; no cut-off is given here.

The test system of experiment [1] is Tetranychus cinnabarinus. Nature of the experiment: Pesticidal activity against Tetranychus cinnabarinus (carmine spider mite) third- instar larvae grown on Phaseolus vulgaris leaves assessed as conversion of corpus colour to black at 25 to 400 mg/L measured 48 hr post compound exposure. The class given is functional, organism-based. The procedure, abridged:
(§1)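 Mite larvae (>20 third-instar on Phaseolus vulgaris leaves) leaf-dipped 5 s in compound at 400, 200, 100, 50 or 25 mg L⁻¹ in water with 0.05% Triton X-100, kept at 25 ± 1 °C. Movement of larvae observed at 1 h; corpse colour change to black observed at 48 h after treatment.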

The test system of experiment [2] is Tetranychus cinnabarinus. The experiment is described as follows: Pesticidal activity against Tetranychus cinnabarinus (carmine spider mite) third- instar larvae grown on Phaseolus vulgaris leaves assessed as reduction in larval movement at 25 to 400 mg/L measured 1 hr post compound exposure. The format is functional, organism-based. The procedure, abridged: as §1

Experiment [3] deals with Tetranychus cinnabarinus. Nature of the experiment: Pesticidal activity against Tetranychus cinnabarinus (carmine spider mite) third- instar larvae grown on Phaseolus vulgaris leaves assessed as pest mortality measured 48 hr post compound exposure. The class given is functional. The method, boiled down: (§2)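 More than 20 third-instar mite larvae on Phaseolus vulgaris leaves dipped 5 s in compound solutions (water with 0.05% Triton X-100), excess liquor removed. Larvae held at 25 ± 1 °C in illumination box; mortality read at 48 h. Primary screen at 600 mg L⁻¹, follow-up at 400, 200, 100, 50 and 25 mg L⁻¹ with LC50 calculated. Triplicate tests.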

Experiment [4] concerns Tetranychus cinnabarinus. The experiment is described as follows: Pesticidal activity against Tetranychus cinnabarinus (carmine spider mite) third- instar larvae grown on Phaseolus vulgaris leaves assessed as pest mortality at 25 mg/L measured 48 hr post compound exposure. The format is functional. The method, boiled down: as §2
The test system of experiment [5] is Tetranychus cinnabarinus. The experiment is described as follows: Pesticidal activity against Tetranychus cinnabarinus (carmine spider mite) third- instar larvae grown on Phaseolus vulgaris leaves assessed as pest mortality at 100 mg/L measured 48 hr post compound exposure. The class given is functional. The method, boiled down: as §2
In experiment [6] the test system is Tetranychus cinnabarinus. The experiment is described as follows: Pesticidal activity against Tetranychus cinnabarinus (carmine spider mite) third- instar larvae grown on Phaseolus vulgaris leaves assessed as pest mortality at 400 mg/L measured 48 hr post compound exposure. The class given is functional. The method, boiled down: as §2
Experiment [7] concerns Tetranychus cinnabarinus. Nature of the experiment: Pesticidal activity against Tetranychus cinnabarinus (carmine spider mite) third- instar larvae grown on Phaseolus vulgaris leaves assessed as pest mortality at 50 mg/L measured 48 hr post compound exposure. The format is functional. The procedure, abridged:
as §2

Experiment [8] deals with Tetranychus cinnabarinus. The experiment is described as follows: Pesticidal activity against Tetranychus cinnabarinus (carmine spider mite) third- instar larvae grown on Phaseolus vulgaris leaves assessed as pest mortality at 200 mg/L measured 48 hr post compound exposure. The format is functional. The method, boiled down:
as §2

The test system of experiment [9] is Plutella xylostella. The experiment is described as follows: Pesticidal activity against Plutella xylostella (diamondback moth) second-instar larvae grown on cruciferous vegetables leaves leaves as pest mortality at 600 mg/L measured 48 hr post compound exposure. The format is functional. The procedure, abridged: (§3)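 Over 20 second-instar larvae on cruciferous vegetable leaves dipped 5 s in compound diluted in distilled water containing 0.05% Triton X-100, excess liquid removed. Kept in illumination box at 25 ± 1 °C; mortality recorded 48 h after treatment. Each test in triplicate.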

Experiment [10] deals with Tetranychus cinnabarinus. Nature of the experiment: Pesticidal activity against Tetranychus cinnabarinus (carmine spider mite) third- instar larvae grown on Phaseolus vulgaris leaves assessed as pest mortality at 600 mg/L measured 48 hr post compound exposure. The class given is functional. The procedure, abridged:
as §2

In experiment [11] the test system is Aphis gossypii. The experiment is described as follows: Pesticidal activity against Aphis gossypii (cotton aphid) third-instar nymphae grown on tender Hibiscus syriacus leaves assessed as pest mortality at 600 mg/L measured 24 hr post compound exposure. The class given is functional. The conditions noted are these: in Hibiscus syriacus. The method, boiled down: (§4)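 Leaf-dip bioassay: over 30 healthy apterous third-instar nymphs on tender Hibiscus syriacus leaves dipped 5 s in compound diluted in distilled water with 0.05% Triton X-100, excess fluid removed. Held in illumination box at 25 ± 1 °C; mortality scored after 24 h. Tests in triplicate.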

Experiment [12] deals with Aphis gossypii. The experiment is described as follows: Pesticidal activity against Aphis gossypii (cotton aphid) third-instar nymphae grown on tender Hibiscus syriacus leaves assessed as pest mortality at 2 mg/L measured 24 hr post compound exposure. The format is functional. The note with it: in Hibiscus syriacus. The method, boiled down: as §4
The subject of experiment [13] is Aphis gossypii. Nature of the experiment: Pesticidal activity against Aphis gossypii (cotton aphid) third-instar nymphae grown on tender Hibiscus syriacus leaves assessed as pest mortality at 200 mg/L measured 24 hr post compound exposure. The class given is functional. The note with it: in Hibiscus syriacus. The procedure, abridged: as §4
For experiment [14], the system named is Plutella xylostella. The experiment is described as follows: Pesticidal activity against Plutella xylostella (diamondback moth) second-instar larvae grown on cruciferous vegetables leaves leaves as pest mortality at 0.2 mg/L measured 48 hr post compound exposure. The class given is functional. The procedure, abridged: as §3

With `Cc1cc(Br)cc(C(=O)NNCc2ccccc2Cl)c1NC(=O)C(C)(C)CCl`, the result in experiment [1] and in experiment [2] was Active. For the same molecule, the 50% lethal concentration (LC50) (as a rule, the concentration that kills 50% of the test population) in experiment [3] was 51.7 µg/mL (≈ 106 µM). In addition, the mortality (as a rule, the share of the test organisms that died) at 25 µg/mL in experiment [4] was 36.5%. Also, the mortality at 100 µg/mL in experiment [5] was 62.6%. For the same molecule, in [6], the mortality at 400 µg/mL was determined as 89.6%. Further, in experiment [7], the mortality at 50 µg/mL came out at 44.9%. The mortality at 200 µg/mL in [8] was found to be 83.6%. Also, the mortality at 600 µg/mL in experiment [9] was 76%; in experiment [10], 95.7%; in experiment [11], 8.5%.
Take `Cc1cc(Cl)cc(C(=O)NNCc2ccccc2Cl)c1NC(=O)C(C)(C)C`: the outcome in experiment [1] and in experiment [2] was Active. For the same molecule, in experiment [3], the LC50 is 43.8 µg/mL (≈ 107 µM). Moreover, the mortality at 25 µg/mL in experiment [4] was found to be 30.9%. Further, the mortality at 100 µg/mL in experiment [5] stood at 60.8%. For the same molecule, the mortality at 400 µg/mL in experiment [6] was 97.8%. In addition, the mortality at 50 µg/mL in experiment [7] was 62.5%. For the same molecule, the mortality at 200 µg/mL in experiment [8] was found to be 82.2%. The mortality at 600 µg/mL was 76% in experiment [9], 100% in experiment [10] and 51.7% in experiment [11].
As to `Cc1cc(Br)cc(C(=O)NNCc2cccc(C(F)(F)F)c2)c1NC(=O)CC(C)(C)C`, the outcome in [1] and in [2] was Active. Further, in experiment [3], the LC50 is 89.8 µg/mL (≈ 179 µM). For the same molecule, the mortality at 25 µg/mL in experiment [4] was determined as 26%. Besides, the mortality at 100 µg/mL in [5] was 43.3%. In [6], the mortality at 400 µg/mL turned out to be 93.3%. Also, the mortality at 50 µg/mL in experiment [7] is 38.4%. The mortality at 200 µg/mL in [8] was 64.4%. Further, the mortality at 600 µg/mL in experiment [9] is 40%; in experiment [10], 100%; in experiment [11], 18.7%.
Take `O=[N+]([O-])/N=C1\NCCN1Cc1ccc(Cl)nc1` [IMIDACLOPRID]: the mortality at 2 µg/mL in experiment [12] was found to be 100%.
Take `CNC(=O)c1cc(Cl)cc(C)c1NC(=O)c1cc(Br)nn1-c1ncccc1Cl` [CHLORANTRANILIPROLE]: the mortality at 200 µg/mL in [13] is 91.3%; in experiment [8] it was 29.9%. Moreover, the LC50 in experiment [3] is 633 µg/mL (≈ 1310 µM). The mortality at 25 µg/mL in experiment [4] amounted to 7.4%. The mortality at 100 µg/mL in [5] worked out at 17.2%. The mortality at 400 µg/mL in experiment [6] worked out at 40.7%. Moreover, the mortality at 0.2 µg/mL in [14] stood at 100%. Besides, the mortality at 50 µg/mL in experiment [7] was determined as 13.2%.
Turning to `Cc1cc(Cl)cc(C(=O)NNCc2ccccc2Cl)c1NC(=O)CC(C)(C)C`, the outcome in experiment [1] and in experiment [2] was Active. Further, in [3], the LC50 worked out at 27.9 µg/mL (≈ 66.1 µM). In [4], the mortality at 25 µg/mL is 38.4%. The mortality at 100 µg/mL in experiment [5] worked out at 80.4%. Moreover, in experiment [6], the mortality at 400 µg/mL is 92.2%. Further, the mortality at 50 µg/mL in experiment [7] was 74.1%. Moreover, in [8], the mortality at 200 µg/mL turned out to be 86.4%. Also, the mortality at 600 µg/mL in experiment [9] turned out to be 52%; in [10] it was 100%; in [11], 65.5%.
